From ChEMBL document CHEMBL1145778, “Novel alpha-melanocyte stimulating hormone peptide analogues with high candidacidal activity” (2003)
Non-standard residues stand in square brackets, D forms with d. Residues, ends and D or L forms follow the SMILES beside them. d2Nal = N[C@H](Cc1ccc2ccccc2c1)C(=O)O

Test system: Candida albicans
Assay: Inhibition of Candida albicans at 100 uM concentration.
Format: functional
In short: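 Five C. albicans clinical isolates plus ATCC 24433, grown 48 h at 32 °C in Sabouraud dextrose broth to stationary phase, washed in distilled water. 1×10^6 yeast in water exposed to peptide at 10^-4 M final, 2 h at 37 °C; water controls. Diluted to ~100 organisms/mL, 1 mL plated on blood agar, 48 h at 37 °C, colonies counted. Triplicates.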

`CC(C)[C@H](NC(=O)[C@H](CO)NC(=O)[C@H](CCCCN)NC(=O)CNC(=O)[C@H](Cc1c[nH]c2ccccc12)NC(=O)[C@H](CCCN=C(N)N)NC(=O)[C@@H](Cc1ccc2ccccc2c1)NC(=O)[C@@H](N)Cc1c[nH]cn1)C(N)=O` gave an inhibition at 100 µM of 73.9%.

Compound `CC(C)[C@H](NC(=O)[C@H](Cc1ccccc1)NC(=O)[C@H](CCCCN)NC(=O)CNC(=O)[C@H](Cc1c[nH]c2ccccc12)NC(=O)[C@H](CCCNC(=N)N)NC(=O)[C@H](Cc1ccccc1)NC(=O)[C@@H](N)Cc1cnc[nH]1)C(N)=O` has an inhibition at 100 µM of 97.5%.

`CC(C)[C@H](NC(=O)[C@H](Cc1ccccc1)NC(=O)[C@H](CCCCN)NC(=O)CNC(=O)[C@H](Cc1c[nH]c2ccccc12)NC(=O)[C@H](CCCN=C(N)N)NC(=O)[C@@H](Cc1ccc2ccccc2c1)NC(=O)[C@@H](N)Cc1c[nH]cn1)C(N)=O` showed an inhibition at 100 µM of 67.7%.

Work on `CC(C)[C@H](NC(=O)[C@@H](C)NC(=O)[C@H](CCCCN)NC(=O)CNC(=O)[C@H](Cc1c[nH]c2ccccc12)NC(=O)[C@H](CCCN=C(N)N)NC(=O)[C@@H](Cc1ccc2ccccc2c1)NC(=O)[C@@H](N)Cc1c[nH]cn1)C(N)=O` yielded an inhibition at 100 µM of 28%.

`CC(C)[C@@H](NC(=O)[C@H]1CCCN1C(=O)[C@H](CCCCN)NC(=O)CNC(=O)[C@H](Cc1c[nH]c2ccccc12)NC(=O)[C@H](CCCN=C(N)N)NC(=O)[C@H](Cc1ccccc1)NC(=O)[C@@H](N)Cc1c[nH]cn1)C(N)=O` was tested, and the inhibition at 100 µM was 82.5%.

`CC(C)[C@H](NC(=O)[C@@H](Cc1ccccc1)NC(=O)[C@H](CCCCN)NC(=O)CNC(=O)[C@H](Cc1c[nH]c2ccccc12)NC(=O)[C@H](CCCN=C(N)N)NC(=O)[C@@H](Cc1ccc2ccccc2c1)NC(=O)[C@@H](N)Cc1c[nH]cn1)C(N)=O` showed an inhibition at 100 µM of 99.7%.

Work on `CC(C)[C@H](NC(=O)[C@H](C)NC(=O)[C@H](CCCCN)NC(=O)CNC(=O)[C@H](Cc1c[nH]c2ccccc12)NC(=O)[C@H](CCCN=C(N)N)NC(=O)[C@@H](Cc1ccc2ccccc2c1)NC(=O)[C@@H](N)Cc1c[nH]cn1)C(N)=O` yielded an inhibition at 100 µM of 69.2%.

With `CC(C)[C@H](NC(=O)[C@H](CC(=O)O)NC(=O)[C@H](CCCCN)NC(=O)CNC(=O)[C@H](Cc1c[nH]c2ccccc12)NC(=O)[C@H](CCCN=C(N)N)NC(=O)[C@H](Cc1ccccc1)NC(=O)[C@@H](N)Cc1c[nH]cn1)C(N)=O` the inhibition at 100 µM was 15.7%.

In the case of `CC(C)[C@H](NC(=O)[C@H](CCCCN)NC(=O)[C@H](CCCCN)NC(=O)CNC(=O)[C@H](Cc1c[nH]c2ccccc12)NC(=O)[C@H](CCCN=C(N)N)NC(=O)[C@@H](Cc1ccc2ccccc2c1)NC(=O)[C@@H](N)Cc1c[nH]cn1)C(N)=O`, the inhibition at 100 µM is reported as 83.8%.

For `CC(C)[C@H](NC(=O)[C@H]1CCCN1C(=O)[C@H](CCCCN)NC(=O)CNC(=O)[C@H](Cc1c[nH]c2ccccc12)NC(=O)[C@H](CCCN=C(N)N)NC(=O)[C@@H](Cc1ccccc1)NC(=O)[C@@H](N)Cc1c[nH]cn1)C(N)=O`, the inhibition at 100 µM was 80.5%.

`CC(C)[C@H](NC(=O)[C@@H](CC(=O)O)NC(=O)[C@H](CCCCN)NC(=O)CNC(=O)[C@H](Cc1c[nH]c2ccccc12)NC(=O)[C@H](CCCN=C(N)N)NC(=O)[C@@H](Cc1ccccc1)NC(=O)[C@@H](N)Cc1c[nH]cn1)C(N)=O` showed an inhibition at 100 µM of 3.7%.

In the case of `CC(C)[C@H](NC(=O)[C@H](C)NC(=O)[C@H](CCCCN)NC(=O)CNC(=O)[C@H](Cc1c[nH]c2ccccc12)NC(=O)[C@H](CCCN=C(N)N)NC(=O)[C@H](Cc1ccccc1)NC(=O)[C@@H](N)Cc1c[nH]cn1)C(N)=O`, the inhibition at 100 µM is reported as 46.1%.

`CC(C)[C@H](NC(=O)[C@H](CCC(=O)O)NC(=O)[C@H](CCCCN)NC(=O)CNC(=O)[C@H](Cc1c[nH]c2ccccc12)NC(=O)[C@H](CCCN=C(N)N)NC(=O)[C@@H](Cc1ccc2ccccc2c1)NC(=O)[C@@H](N)Cc1c[nH]cn1)C(N)=O` gave an inhibition at 100 µM of 32.3%.

For `CC(C)[C@H](NC(=O)[C@H](CC(=O)O)NC(=O)[C@H](CCCCN)NC(=O)CNC(=O)[C@H](Cc1c[nH]c2ccccc12)NC(=O)[C@H](CCCN=C(N)N)NC(=O)[C@@H](Cc1ccc2ccccc2c1)NC(=O)[C@@H](N)Cc1c[nH]cn1)C(N)=O`, the inhibition at 100 µM was 16.8%.

`CC(C)[C@H](NC(=O)[C@@H](Cc1ccccc1)NC(=O)[C@H](CCCCN)NC(=O)CNC(=O)[C@H](Cc1c[nH]c2ccccc12)NC(=O)[C@H](CCCN=C(N)N)NC(=O)[C@@H](Cc1ccccc1)NC(=O)[C@@H](N)Cc1c[nH]cn1)C(N)=O` was tested, and the inhibition at 100 µM was 89.6%.

Work on `CC(C)[C@H](NC(=O)[C@@H](C)NC(=O)[C@H](CCCCN)NC(=O)CNC(=O)[C@H](Cc1c[nH]c2ccccc12)NC(=O)[C@H](CCCN=C(N)N)NC(=O)[C@H](Cc1ccccc1)NC(=O)[C@@H](N)Cc1c[nH]cn1)C(N)=O` yielded an inhibition at 100 µM of 12.8%.

Work on `CC(C)[C@H](NC(=O)[C@@H](Cc1ccccc1)NC(=O)[C@H](CCCCN)NC(=O)CNC(=O)[C@H](Cc1c[nH]c2ccccc12)NC(=O)[C@H](CCCN=C(N)N)NC(=O)[C@H](Cc1ccccc1)NC(=O)[C@@H](N)Cc1c[nH]cn1)C(N)=O` yielded an inhibition at 100 µM of 90.8%.

Compound `CC(C)[C@H](NC(=O)CNC(=O)[C@H](CCCCN)NC(=O)CNC(=O)[C@H](Cc1c[nH]c2ccccc12)NC(=O)[C@H](CCCN=C(N)N)NC(=O)[C@@H](Cc1ccc2ccccc2c1)NC(=O)[C@@H](N)Cc1c[nH]cn1)C(N)=O` has an inhibition at 100 µM of 36.2%.

`CC(C)[C@H](NC(=O)[C@@H](CC(=O)O)NC(=O)[C@H](CCCCN)NC(=O)CNC(=O)[C@H](Cc1c[nH]c2ccccc12)NC(=O)[C@H](CCCN=C(N)N)NC(=O)[C@H](Cc1ccccc1)NC(=O)[C@@H](N)Cc1c[nH]cn1)C(N)=O` showed an inhibition at 100 µM of 5.9%.

Work on `CC(C)[C@H](NC(=O)[C@H](Cc1ccccc1)NC(=O)[C@H](CCCCN)NC(=O)CNC(=O)[C@H](Cc1c[nH]c2ccccc12)NC(=O)[C@H](CCCN=C(N)N)NC(=O)[C@@H](Cc1ccccc1)NC(=O)[C@@H](N)Cc1c[nH]cn1)C(N)=O` yielded an inhibition at 100 µM of 77.7%.

`CC(C)[C@H](NC(=O)[C@@H]1CCCN1C(=O)[C@H](CCCCN)NC(=O)CNC(=O)[C@H](Cc1c[nH]c2ccccc12)NC(=O)[C@H](CCCN=C(N)N)NC(=O)[C@@H](Cc1ccc2ccccc2c1)NC(=O)[C@@H](N)Cc1c[nH]cn1)C(N)=O` (H-H[d2Nal]RWGKPV-NH2) showed an inhibition at 100 µM of 95.3%.

Work on H-HFRWGAPV-NH2 yielded an inhibition at 100 µM of 26.2%.

Compound H-HFRWGKEV-NH2 has an inhibition at 100 µM of 11.2%.

H-HFRWGKGV-NH2 showed an inhibition at 100 µM of 41.8%.

For H-HFRWGKKV-NH2, the inhibition at 100 µM was 41%.

Work on H-HFRWGKPA-NH2 yielded an inhibition at 100 µM of 68.4%.

With H-HFRWGKPL-NH2 the inhibition at 100 µM was 87.4%.

With H-HFRWGKSV-NH2 the inhibition at 100 µM was 32.3%.
